This note sets out measurements from ChEMBL document CHEMBL1806397, “6-Aryl-3-pyrrolidinylpyridines as mGlu5 receptor negative allosteric modulators” (Bioorg Med Chem Lett, 2011).

One data set has as its system Liver microsomes. Nature of the data set: Intrinsic clearance in human liver microsomes at 1 uM after 0.25 to 60 mins by LC-MS/MS analysis. It counts as ADME, Microsome. A digest of the protocol:
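Compound at 1 µM incubated at 37 °C with pooled human liver microsomes (0.5 mg/mL) in 0.1 M potassium phosphate pH 7.4 with an NADPH-regenerating system. Aliquots taken at 0.25, 5, 15, 30 and 60 min and quenched in acetonitrile. CLint calculated from T1/2, scaled by liver and microsomal protein factors.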

A short description of data set [1]: Dissociation constant, pKa of the compound. It counts as physicochemical.
Data set [2] is described as follows: Apparent permeability of the compound at pH 7.4 by PAMPA method. Type of data set: ADME. A digest of the protocol: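 Passive membrane permeability estimated by PAMPA; apparent permeability (P_APP) reported in cm/s.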
The nature of data set [3]: Distribution coefficient, log D of the compound at pH 7.4. It counts as physicochemical. Conditions: octanol/water.
Data set [4] can be described thus: Drug level in Sprague-Dawley rat brain at 10 mg/kg, po after 1 hr. Type of data set: ADME, organism-based. More on the design: dose 10 mg/kg, route oral. The settings on record: read-out: Drug uptake.
Data set [5] in a line: Ratio of drug level in brain to plasma in Sprague-Dawley rat at 10 mg/kg, po after 1 hr. Type of data set: ADME, organism-based. Also on record: dose 10 mg/kg, route oral. The settings on record: read-out: BPR.
The nature of data set [6]: Drug level in Sprague-Dawley rat plasma at 10 mg/kg, po after 1 hr. Type of data set: ADME, organism-based. Also on record: dose 10 mg/kg, route oral.
A further data set relates to Plasma. As to the kind of experiment: Free drug level in Sprague-Dawley rat plasma at 10 mg/kg, po after 1 hr. Type of data set: ADME, organism-based. Also on record: dose 10 mg/kg, route oral. Conditions: in vivo.
Data set [7] can be described thus: Drug level in Sprague-Dawley rat cerebrospinal fluid at 10 mg/kg, po after 1 hr. Type of data set: ADME, organism-based. The settings on record: read-out: Drug uptake. More on the design: dose 10 mg/kg, route oral.

`Cc1cc(-c2cccc(Cl)c2)ncc1C1CC(F)CN1C(=O)c1cnccn1` (stereo unspecified) registered a CL in the data set on Liver microsomes of 2.6 L/min.
The compound `O=C(c1cccs1)N1CCCC1c1ccc(-c2cccc(Cl)c2)nc1` (stereo unspecified) gave a pKa in [1] of 3.6. The compound further displayed a CL in the data set on Liver microsomes of 3 L/min.
Regarding `O=C(c1nccs1)N1CCCC1c1ccc(-c2cccc(Cl)c2)nc1` (stereo unspecified), the CL with Liver microsomes is given as 3.8 L/min.
`O=C(c1cncs1)N1CCCC1c1ccc(-c2cccc(Cl)c2)nc1` (stereo unspecified) yielded a pKa in [1] of 3.6. The CL with Liver microsomes came out at 1.6 L/min.
The compound `Cc1cc(C(=O)N2CCCC2c2ccc(-c3cccc(Cl)c3)nc2)no1` (stereo unspecified) gave a pKa in data set [1] of 3.5.
`O=C(c1cnccn1)N1CCCC1c1ccc(-c2cccc(Cl)c2)nc1` (stereo unspecified): the pKa in data set [1] is 3.4. Also, the CL with Liver microsomes came out at 3.3 L/min.
On the same counts, the results for `Cc1cc(-c2cccc(Cl)c2)ncc1C1CCCN1C(=O)c1cncs1` (stereo unspecified) are 4.2 and 35 L/min.
On the same counts, the results for `Cc1cc(C(=O)N2CCCC2c2cnc(-c3cccc(Cl)c3)cc2C)no1` (stereo unspecified) are 4.2 and 38 L/min.
On the same counts, the results for `Cc1cc(-c2cccc(Cl)c2)ncc1C1CCCN1C(=O)c1cnccn1` (stereo unspecified) are 4.1 and 3.3 L/min.
For `Cc1cc(-c2cccc(Cl)c2)ncc1C1CCCN1C(=O)c1ccncn1` (stereo unspecified), the CL with Liver microsomes is 5.3 L/min.
On the same count and under the same terms, under `Cc1cc(-c2cccc(Cl)c2)ncc1C1CCCN1C(=O)C1CCC1` (stereo unspecified) stands 5.3 L/min.
The compound `COc1cc(-c2cccc(Cl)c2)ncc1C1CCCN1C(=O)c1cncs1` (stereo unspecified) showed a pKa in [1] of 5. This compound yielded a CL in the data set on Liver microsomes of 1.7 L/min.
On to `O=C(C1CCC1)N1CCCC1c1cnc(-c2cccc(Cl)c2)cc1O` (stereo unspecified), for which, in data set [1], the pKa was found to be 2.8.
`Cc1cc(-c2cccc(Cl)c2)ncc1C1CC(O)CN1C(=O)c1nccs1` (stereo unspecified) registered a CL in the data set with Liver microsomes of 0.9 L/min.
As to `Cc1cc(-c2cccc(Cl)c2)ncc1C1CC(O)CN1C(=O)c1cnccn1` (stereo unspecified), the CL in the data set with Liver microsomes is on record as 1.6 L/min.
Take `Cc1cc(-c2cccc(Cl)c2)ncc1C1CC(F)CN1C(=O)c1cncs1` (stereo unspecified): the CL in the data set on Liver microsomes stood at 7.1 L/min.
For `Cc1cc(-c2cccc(Cl)c2)ncc1[C@H]1CCCN1C(=O)c1nccs1`, in [2], the Papp amounted to 15 ×10⁻⁶ cm/s. The log distribution coefficient (logD) in [3] stood at 4.3. Moreover, the concentration at 1 h was determined as 133 nM in [4], 162 nM in [6] and 3 nM in data set [7]. Moreover, in data set [5], the Kp at 1 h was found to be 0.8. The “Cp(f)” value in the data set with Plasma is given as 1 nM.
`Cc1cc(-c2cccc(Cl)c2)ncc1C1CCCN1C(=O)c1nccs1` (racemic) had a CL in the data set with Liver microsomes of 5.2 L/min.
